The values below come from ChEMBL document CHEMBL1123888, “Aldosterone antagonists. 2. Synthesis and biological activities of 11,12-dehydropregnane derivatives” (J Med Chem, 1987).

The source made the active and inactive calls. The rule behind the calls is not given here.

Experiment [1] concerns the target T1, Mineralocorticoid receptor (Rattus norvegicus) (UniProt P22199).
T1 sequence (whole entry): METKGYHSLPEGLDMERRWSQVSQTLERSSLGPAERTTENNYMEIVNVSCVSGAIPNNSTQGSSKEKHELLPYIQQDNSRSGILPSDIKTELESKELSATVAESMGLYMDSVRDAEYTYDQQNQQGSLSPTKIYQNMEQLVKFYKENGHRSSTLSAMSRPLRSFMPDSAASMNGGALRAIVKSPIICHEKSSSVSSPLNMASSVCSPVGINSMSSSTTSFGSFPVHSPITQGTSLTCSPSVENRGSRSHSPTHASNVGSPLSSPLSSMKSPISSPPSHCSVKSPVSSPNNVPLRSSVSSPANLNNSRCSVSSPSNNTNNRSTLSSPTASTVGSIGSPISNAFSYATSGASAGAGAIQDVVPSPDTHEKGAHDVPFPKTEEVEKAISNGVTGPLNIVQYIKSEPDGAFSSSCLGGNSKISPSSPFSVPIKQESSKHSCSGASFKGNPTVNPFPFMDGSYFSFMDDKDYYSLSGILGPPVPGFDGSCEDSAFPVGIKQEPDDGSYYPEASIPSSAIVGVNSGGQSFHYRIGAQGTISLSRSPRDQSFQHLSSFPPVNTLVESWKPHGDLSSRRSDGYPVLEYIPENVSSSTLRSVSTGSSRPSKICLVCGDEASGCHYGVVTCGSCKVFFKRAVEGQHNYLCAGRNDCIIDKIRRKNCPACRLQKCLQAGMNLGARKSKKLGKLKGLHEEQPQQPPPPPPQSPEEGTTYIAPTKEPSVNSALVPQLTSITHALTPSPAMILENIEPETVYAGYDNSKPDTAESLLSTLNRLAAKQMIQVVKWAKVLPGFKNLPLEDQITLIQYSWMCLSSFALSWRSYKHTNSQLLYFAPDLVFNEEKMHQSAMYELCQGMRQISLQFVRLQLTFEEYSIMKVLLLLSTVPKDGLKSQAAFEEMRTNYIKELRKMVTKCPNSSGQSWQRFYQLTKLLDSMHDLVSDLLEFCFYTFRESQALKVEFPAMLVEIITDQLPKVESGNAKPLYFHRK
Briefly: Relative binding affinity against mineralocorticoid receptor determined in rat renal cytosol using [3]Ald as ligand. The gist of the method:
(§1)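 Renal cytosol came from male Sprague-Dawley rats (4-8 weeks) adrenalectomized bilaterally 1 or 2 days earlier. It was incubated with various competitor concentrations and about 1 nM [3H]Ald for 42-48 h at 0 °C or 100-120 min at 25 °C. Bound and free steroid were separated by DCC.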

Experiment [2] addresses T1, Mineralocorticoid receptor (Rattus norvegicus). Kind of experiment: Agonist activity against Mineralocorticoid receptor was determined after subcutaneous administration in Male Sprague Dawley rats; (+) =positive. The format is functional, organism-based. The note with it: filed as agonist.
Experiment [3] concerns the target T2, Progesterone receptor (Rattus norvegicus) (UniProt Q63449).
T2 sequence (whole entry): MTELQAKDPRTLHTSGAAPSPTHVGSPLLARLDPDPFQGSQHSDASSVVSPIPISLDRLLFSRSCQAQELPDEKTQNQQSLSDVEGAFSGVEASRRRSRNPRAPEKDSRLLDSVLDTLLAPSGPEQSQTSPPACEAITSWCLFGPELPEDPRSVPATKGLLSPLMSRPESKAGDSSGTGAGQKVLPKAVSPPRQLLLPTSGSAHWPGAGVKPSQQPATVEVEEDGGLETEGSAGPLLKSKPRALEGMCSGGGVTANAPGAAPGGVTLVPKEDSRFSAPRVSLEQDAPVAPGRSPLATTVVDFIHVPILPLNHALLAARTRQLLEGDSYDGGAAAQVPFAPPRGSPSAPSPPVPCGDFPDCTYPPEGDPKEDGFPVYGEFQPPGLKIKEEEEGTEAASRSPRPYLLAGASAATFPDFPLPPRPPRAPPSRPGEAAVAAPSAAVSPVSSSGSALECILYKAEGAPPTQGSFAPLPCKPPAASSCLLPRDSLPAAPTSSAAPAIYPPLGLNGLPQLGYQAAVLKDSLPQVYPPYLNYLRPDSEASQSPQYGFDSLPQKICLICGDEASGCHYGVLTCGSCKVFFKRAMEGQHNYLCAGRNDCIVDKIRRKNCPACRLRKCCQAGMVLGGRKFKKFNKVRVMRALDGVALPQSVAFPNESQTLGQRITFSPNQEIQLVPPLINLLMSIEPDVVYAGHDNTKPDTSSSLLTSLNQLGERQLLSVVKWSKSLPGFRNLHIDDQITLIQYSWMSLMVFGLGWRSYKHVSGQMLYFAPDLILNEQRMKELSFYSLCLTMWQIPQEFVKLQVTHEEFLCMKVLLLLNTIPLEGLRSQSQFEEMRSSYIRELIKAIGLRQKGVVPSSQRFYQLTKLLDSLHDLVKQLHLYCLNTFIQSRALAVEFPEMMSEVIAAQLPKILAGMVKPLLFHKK
Briefly: Relative binding affinity against progesterone receptor determined in rat […] cytosol using [3H]DHT as ligand.

Experiment [4] deals with T1, Mineralocorticoid receptor (Rattus norvegicus). Kind of experiment: Antagonist activity against Mineralocorticoid receptor was determined after subcutaneous administration in Male Sprague Dawley rats. The format is functional, organism-based. The gist of the method: (§2)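 Male rats were bilaterally adrenalectomized (bioassay modified from Kagawa). Ald (1 µg/kg) was given sc, immediately followed by test compound in sesame oil sc or orally. Urine was collected from 2 to 6 h after steroid. Potency came from the urinary Na/K ratio of sample versus control, with 95% confidence limits.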

The target is the same in experiment [5]. Kind of experiment: Relative potency compared to Aldosterone;Range is 72-216. The format is functional.
Experiment [6] has the same target. Briefly: Relative binding affinity to the rat mineralocorticoid receptor determined in rat renal cytosol using [3]Ald as ligand. The gist of the method: as §1
The species entered for another experiment is Rattus norvegicus. Kind of experiment: Displacement of [3H]promegestone from progestin receptor of rat uterine cytosol at 0 degree Centigrade. An outline of the steps:
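Uteri from estradiol-primed rats supplied the cytosol. It was incubated with various competitor concentrations and about 1 nM [3H]promegestone for 16-20 h at 0 °C. Bound and free steroid were separated by DCC. RBA (progesterone = 100%) = 100 × ratio of the 50%-inhibition concentrations of standard and competitor.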

Experiment [7] addresses T1, Mineralocorticoid receptor (Rattus norvegicus). Briefly: Relative anti-mineralocorticoid potency compared to Spironolactone after oral administration. The format is functional, organism-based. The gist of the method: as §2
The target is the same in experiment [8]. Briefly: Antagonist activity against Mineralocorticoid receptor after oral administration in Male Sprague Dawley rats; (-) = negative. It is filed as functional, organism-based. An outline of the steps: as §2
Experiment [9] shares this target. Briefly: Antagonist activity against Mineralocorticoid receptor after po administration in Male Sprague Dawley rats; (-) = negative. The format is functional, organism-based. An outline of the steps: as §2
Experiment [10] has as its target T3, Androgen receptor (Rattus norvegicus) (UniProt P15207).
T3 sequence (whole entry): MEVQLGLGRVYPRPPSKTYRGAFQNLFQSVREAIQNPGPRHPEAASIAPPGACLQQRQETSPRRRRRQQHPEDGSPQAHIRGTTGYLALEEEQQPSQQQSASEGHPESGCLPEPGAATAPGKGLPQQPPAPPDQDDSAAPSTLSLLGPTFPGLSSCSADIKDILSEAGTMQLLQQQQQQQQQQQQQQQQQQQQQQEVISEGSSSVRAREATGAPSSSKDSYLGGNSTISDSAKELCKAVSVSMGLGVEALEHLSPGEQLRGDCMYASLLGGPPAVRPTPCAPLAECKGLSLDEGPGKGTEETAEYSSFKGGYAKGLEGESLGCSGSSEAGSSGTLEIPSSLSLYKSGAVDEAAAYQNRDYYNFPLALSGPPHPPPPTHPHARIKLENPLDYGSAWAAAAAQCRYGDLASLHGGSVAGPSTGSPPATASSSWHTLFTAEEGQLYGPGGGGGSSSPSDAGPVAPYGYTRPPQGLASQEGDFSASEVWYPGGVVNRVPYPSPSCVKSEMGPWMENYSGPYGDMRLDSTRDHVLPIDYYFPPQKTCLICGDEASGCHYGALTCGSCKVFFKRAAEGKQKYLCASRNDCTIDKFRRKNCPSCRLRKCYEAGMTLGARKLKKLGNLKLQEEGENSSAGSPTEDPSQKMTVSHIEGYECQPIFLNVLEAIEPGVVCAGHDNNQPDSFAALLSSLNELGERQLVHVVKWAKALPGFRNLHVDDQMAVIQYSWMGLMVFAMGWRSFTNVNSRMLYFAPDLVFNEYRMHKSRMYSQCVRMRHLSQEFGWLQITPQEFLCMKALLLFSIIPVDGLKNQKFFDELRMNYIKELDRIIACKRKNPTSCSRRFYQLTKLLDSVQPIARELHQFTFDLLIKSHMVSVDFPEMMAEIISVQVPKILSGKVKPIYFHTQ
Briefly: Relative anti-androgenic activity as suppressive effect on weight increase of ventral prostate in castrated immature rats given testosterone propionate. It is filed as functional. The note with it: Prostate gland. The gist of the method:
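Male Sprague-Dawley rats (3 weeks old) were castrated 3 days earlier. […] Suppression of accessory sex organ weight gain gave relative antiandrogenic activity.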

Experiment [11] has as its target T1, Mineralocorticoid receptor (Rattus norvegicus). Kind of experiment: Antagonist activity against Mineralocorticoid receptor after subcutaneous administration in Male Sprague Dawley rats; (+) =positive. The format is functional, organism-based. The note with it: filed as antagonist. An outline of the steps:
as §2

For experiment [12] the target is unchanged. Briefly: In vivo relative Mineralocorticoid activity in Male Sprague-Dawley rats. It is filed as functional, organism-based.
Experiment [13] has the same target. Briefly: Relative binding affinity against Mineralocorticoid receptor in Male Sprague-Dawley rats. An outline of the steps: as §1
For experiment [14], the target named is T2, Progesterone receptor (Rattus norvegicus). Kind of experiment: Relative binding affinity against progesterone receptor in […].
Experiment [15] shares this target. Briefly: In vivo relative Progestational activity in Male Sprague-Dawley rats was determined. The format is functional, organism-based.
Experiment [16] has as its target T1, Mineralocorticoid receptor (Rattus norvegicus). Kind of experiment: Antagonist activity against Mineralocorticoid receptor after subcutaneous administration in Male Sprague Dawley rats; (-) = negative. It is filed as functional, organism-based. The gist of the method: as §2
The target is the same in experiment [17]. Kind of experiment: Agonist activity against Mineralocorticoid receptor after subcutaneous administration in Male Sprague Dawley rats; (+) =positive. The format is functional, organism-based. The note with it: filed as agonist.
For experiment [18] the target is unchanged. Kind of experiment: Relative potency compared to Aldosterone;Range is 53-97. It is filed as functional.
For experiment [19], the target named is T3, Androgen receptor (Rattus norvegicus). Briefly: Relative binding affinity against Androgen receptor in Male Sprague-Dawley rats. An outline of the steps:
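Rat ventral prostate cytosol from 4-8-week-old rats castrated 1 day earlier. Incubated with various competitor concentrations and about 1 nM [3H]DHT or [3H]methyltrienolone for 16-20 h at 0 °C. Bound and free steroid separated by dextran-coated charcoal.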

Experiment [20] has the same target. Briefly: In vivo relative androgenic activity in Male Sprague-Dawley rats. The format is functional, organism-based.
The target of experiment [21] is T1, Mineralocorticoid receptor (Rattus norvegicus). Briefly: Relative potency ompared to Aldosterone;Range 4-187. It is filed as functional.

`CC12C=CC(=O)C=C1C=CC1C2C=CC2(C)C1C1CC1[C@@]21CCC(=O)O1` (some centres undefined): the RBA came to 160% in [1], 19% in [3] and 200% in [6]. In addition, the Activity result in experiment [2] was “Agonist”. The outcome in experiment [4] was inactive. In [5], this compound displayed a Relative potency of 72.
On to `CC12CCC(=O)C=C1C=CC1C2C=CC2(C)C1CC[C@@]21CCC(=O)O1` (some centres undefined), for which the RBA in experiment [1] was 70%; in the experiment filed under Rattus norvegicus, 4.7%; in experiment [6] it was 64%. The Relative potency in experiment [7] turned out to be 2. The outcome in [8] and in experiment [9] was inactive. Further, the Activity in experiment [10] was 1; in [11], “Antagonist”.
On to `C[C@]12CC[C@@H]3C4CCC(=O)C=C4CC[C@H]3[C@@H]1CC[C@@H]2C(=O)CO` (some centres undefined), for which the Relative activity in [12] amounted to 1.5. In [13], this compound showed a relative binding affinity (RBA) of 170.
Consider `CC(=O)[C@H]1CC[C@H]2[C@@H]3CCC4=CC(=O)CC[C@]4(C)[C@H]3CC[C@]12C`, for which, in experiment [14], the RBA came to 100%. The Relative activity in experiment [15] came to 1.
Turning to `CC12CCC(=O)C=C1CCC1C2C=CC2(C)C(C(=O)CO)CCC12` (centres undefined), in experiment [12], the Relative activity worked out at 1. The same compound showed a relative binding affinity (RBA) in experiment [13] of 150.
`CC(=O)S[C@@H]1CC2=CC(=O)CCC2(C)C2C=CC3(C)C(CC[C@@]34CCC(=O)O4)C21` (some centres undefined): the RBA was 43% in experiment [1], 14% in experiment [3] and 169% in experiment [6]. In addition, the outcome in [16] was inactive. Moreover, the Activity entry in experiment [17] is “Agonist”. This compound also registered a Relative potency in experiment [18] of 53.
In [19], `CC12C=CC3C(CCC4CC(=O)CCC43C)C1CCC2O` (centres undefined) had a relative binding affinity (RBA) of 81. The compound further displayed a Relative activity in [20] of 1.
Take `CC12C=CC(=O)C=C1C1CC1C1C2C=CC2(C)C1CC[C@@]21CCC(=O)O1` (some centres undefined): the values for the RBA (in [1]; in the experiment filed under Rattus norvegicus; in experiment [6]) were 320%, 11% and 300%, respectively. The result in [16] was inactive. In [17], the Activity result is “Agonist”. Also, the Relative potency in [21] was 4.
